Rows were chosen to be rich in hits. Some 2.4% of all compounds tested hit in one or more screens of this group.
mABHD4 FP – inhibits mouse alpha/beta hydrolase domain 4 | Q8VD66 | purified mABHD4, FP-Rh probe fluorescence polarization | inhibition, % at 8.92 µM | actives 0.54% (n = 370,000) | AID 720543;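 active means inhibition exceeding the mean over every tested compound plus 3 SD, cut at about 30% in these data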;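 further: 0% = plate median of compound wells and 100% = S159A mutant with DMSO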
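Test system: mABHD4 protein | Buffer or medium: HEPES pH 7.0 buffer, 150 mM NaCl, 0.01% Pluronic F-127 | Probe or stimulus: FP-Rh fluorescent activity-based probe, added after compound pre-incubation | Timing: Pre-incubation 45 min, probe exposure 60 min, at 25 °C | Technique: Fluorescence polarization, excitation 525 nm, emission 598 nm, BODIPY TMR filters | Repeats: Single well per compound (singlicate)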
HTRA1 inh – inhibitors of human serine peptidase HTRA1; Q92743; recombinant HTRA1, FP-rhodamine activity-based probe, fluorescence polarization; inhibition, % at 5.96 µM; actives 0.5% (n = 340,000); in the data active means inhibition above about 36%;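 further: 0% = enzyme with DMSO and 100% = wells lacking enzyme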
PRMT1 FP inh – PRMT1 (human) inhibition, primary screen; recombinant PRMT1, activity-based probe fluorescence polarization; actives 1.3% (n = 370,000); Q99873; inhibition, % at 2.79 µM;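 active means inhibition above about 21% made by adding two undisclosed values, limit read from the data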
Target sequence (Q99873 whole entry, looked up): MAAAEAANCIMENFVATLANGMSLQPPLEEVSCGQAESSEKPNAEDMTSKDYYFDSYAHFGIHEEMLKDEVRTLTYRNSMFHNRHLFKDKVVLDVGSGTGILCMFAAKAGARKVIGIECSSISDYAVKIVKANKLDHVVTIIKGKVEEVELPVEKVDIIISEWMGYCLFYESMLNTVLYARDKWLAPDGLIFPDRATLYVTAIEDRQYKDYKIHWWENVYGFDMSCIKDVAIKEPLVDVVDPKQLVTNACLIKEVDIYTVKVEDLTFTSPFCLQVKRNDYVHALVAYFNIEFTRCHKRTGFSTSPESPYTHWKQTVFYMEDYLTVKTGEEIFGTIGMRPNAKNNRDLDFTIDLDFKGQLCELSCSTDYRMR
JMJD2C inh – human JMJD2C demethylase inhibition; AID 2099; GST-JMJD2C(1-420) H3K9me3 demethylation, DELFIA europium; inhibition, % at 2.35 µM; actives 0.069% (n = 330,000); Q9H3R0;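 active means more than half of a compound's replicate wells show inhibition beyond 50%, single wells judged on their own value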;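 further: signal counts dimethyl H3K9 product captured on neutravidin plate; 0% = median of DMSO wells and 100% = 0.3 times that DMSO median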
SIAE primary – human SIAE inhibition, primary screen; SIAE FP-Rh probe binding, fluorescence polarization; AID 1053197; inhibition, % at 9.66 µM; actives 0.69% (n = 370,000);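 active means inhibition above a cutoff: mean of compounds within the control limits plus 3 SD of those, cut at about 17% in these data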;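 further: 0% = plate median of compound wells and 100% = probe without SIAE protein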
* = called active by the depositor; / = no result shown; ! = a repeat was not active.

SMILES	mABHD4 FP	HTRA1 inh	PRMT1 FP inh	JMJD2C inh	SIAE primary
CC(C)CCN(C(=O)C1=COCCO1)c1c(N)n(Cc2ccccc2)c(=O)[nH]c1=O	-3	-2	4	75*	10
N#C/C(=C\c1ccncc1)c1nc2ccccc2o1	-2	/	2	-1	-7
O=C1NCCCc2c1oc1cc(Br)c(O)c(Br)c21	2	-3	6	-7	-3
Cc1ccc(C2=CCN(C)C(=O)N2c2ccc([N+](=O)[O-])cc2)cc1	4	/	11	/	0
COc1ccc(NS(=O)(=O)c2cccc(C(=O)NCc3ccco3)c2)cc1	-8	-1	23*	7	-1
Cn1c(SC/C=C/c2ccccc2)nnc1-c1cccnc1	-5	/	-5	/	-11
COc1ccc(/C=C2\SC(=O)NC2=S)cc1OC	6	0	47*	-5	-2
CC(=O)c1c(N2CCCC2)nc(=S)n(-c2ccccc2)c1C	8	4	14	-4	-5
O=C1C=CC2(O[C@H](c3ccccc3)[C@@H](c3ccccc3)O2)[C@H](Sc2ccccc2O)C1	8	-19	96*	/	9
COc1cccc(OC[C@@H](O)CN2CCC(C(O)(c3ccccc3)c3ccccc3)CC2)c1	7	/	-4	/	3
CC(C)C[C@H]1CN(CCCC[C@H]2CNC(=O)C(=O)N2CCC2CCCCC2)C(=O)C(=O)N1CCC1CCCCC1	-4	/	1	/	-5
CC1(C)CC(=O)C2=C(C1)Nc1ccccc1NC2c1ccccc1F (stereo not drawn)	-4	3	5	9	12
CNc1cccccc1=S	15	11	26*	16	3
CCOc1ccc(/C=N/Nc2nc(C)cs2)c(O)c1	4	17	21*	8	3
COc1ccc(NC(=S)NNC(=S)Nc2cccc(C(F)(F)F)c2)cc1	12	28	-1	-7	31*
COC(=O)[C@H](Cc1ccccc1)N1Cc2ccccc2Oc2cc(Br)ccc2S1(=O)=O	-8	/	0	/	-2
CN(C)C(=S)Nc1cccc(-c2n[nH]c(=S)o2)c1	4	3	-1	-6	15
COc1cc(C(=S)N2CCCC2)cc(Cl)c1OCC(=O)Nc1ccc(C)cc1C	-10	-30	22*	2	-12
C=C1C(=O)[C@@]23[C@H](O)C[C@@H]4C(C)(C)CC[C@H](O)[C@]4(C)[C@@H]2C[C@H](O)[C@@H]1[C@H]3O	-1	-4	22*	7	4
CC(=O)c1c(C)[nH]c(C(=O)Nc2cccc(C#N)c2)c1C	-8	1	-6	-1	-10
Cn1c(=S)[nH]c2cccnc21	-12	3	4	1	2
Cc1ccc(-c2c(C(=O)O)c(C(=O)O)c3n2CSC3)cc1	5	7	24*	-17	-1
O=C(O)c1ccc(-c2ccc(/C=N/Nc3ccc([N+](=O)[O-])cc3)o2)cc1	32*	-3	-6	7	-13
O=[N+]([O-])c1ccc(SCCc2ccncc2)cc1	5	3	24*!	13	-4
CNC(=O)c1c(C)[nH]c(=S)c(C#N)c1-c1ccco1	8	9	34*	2	11
SMILES	mABHD4 FP	HTRA1 inh	PRMT1 FP inh	JMJD2C inh	SIAE primary
CCC(c1nnc(SCC(=O)NCC2CCCO2)n1Cc1ccccc1)N(C)C (stereo not drawn)	1	4	-1	-2	2
O=C(CSc1nc2ccccc2c(=O)[nH]1)Nc1ccc(S(=O)(=O)N2CCCC2)cc1	-19	-17	23*	2	-12
N#Cc1ccsc1NC(=O)CSc1ncn[nH]1	-3	2	-1	-5	-3
Cc1cc(C)nc(Nc2nc(=O)c3ccccc3s2)n1	5	2	44*	3	7
Nc1cc2nsnc2cc1Br	19	36	40*	-5	5
O=[N+]([O-])c1cc2oc3c(c2c(C=NCc2ccncc2)c1O)CCCC3	/	50*	/	/	/
COc1cc(-c2nc(-c3ccccc3)c(-c3cccs3)[nH]2)cc(OC)c1OC	1	8	-1	4	12
CN(C)CCCN(C(=O)CCc1ccccc1)c1nc2c(F)cccc2s1	7	0	0	0	-1
CC(=O)Oc1cc2oc(=O)cc(C)c2cc1OC(C)=O	8	7	21*	9	-6
Cn1c(=O)c2cc(NC(=O)NCc3ccccc3)ccc2n1C/C=C/c1ccccc1	-1	/	-1	/	3
Cc1cccc(NC2=C(NC(=O)c3ccccc3)C(=O)c3ccccc3C2=O)c1	15	9	29*	2	13
CCOC(=O)c1cn(-c2ccc(F)c(F)c2)c2c(F)c(F)c(F)c(F)c2c1=O	/	/	/	1	/
Cn1cccc1CC(=O)NN=Cc1cccc(F)c1	8	/	3	/	1
c1ccn2c(SCc3cn4ccsc4n3)nnc2c1	-3	-4	3	51*	-2
CN1c2cccc3cccc(c23)N(C)C1(C)C	27	5	17	9	4
Cc1ccc(NNS(=O)(=O)c2ccc(C)cc2)cc1	17	24	64*	4	4
O=C1OC(c2cccs2)Sc2ccccc21 (stereo not drawn)	3	/	25*	/	3
COc1ccc(C(c2c(O)ccc3ccccc23)N2CCOCC2)c(OC)c1 (stereo not drawn)	-30	-76	67*	-7	-14
OC(c1ccccc1)c1ccncc1 (stereo not drawn)	-14	10	3	0	-2
O=C(C1CCC1)N1CCc2cc(S(=O)(=O)N3CCCC3)ccc21	4	/	2	/	-3
CC(=O)N1N=C(c2cccs2)CC1c1ccco1 (stereo not drawn)	-3	5	-3	-9	1
O=C(COc1ccccc1)NC1C(=O)N2C(C(=O)O)=C(Cl)CSC12 (stereo not drawn)	11	0	24*	-3	6
COc1cc(CNc2ccc(CNc3ncn[nH]3)cc2)ccc1OCC(=O)NC(C)(C)C	7	4	0	-4	4
O=[N+]([O-])c1ccc2c(c1)-c1ccccc1C2O (stereo not drawn)	5	0	36*	/	6
CC1=C(C(=O)N2CCCCCC2)CC(CC(=O)NCCc2ccccn2)C(=O)N1Cc1ccc(C(C)(C)C)cc1 (stereo not drawn)	0	/	-1	/	-3
O=C(Nc1cccc(F)c1)/C(=C\c1ccco1)NC(=O)c1ccco1	12	-4	24*	-7	2

Screening data deposited in PubChem BioAssay by several laboratories.
